Assay outcomes from PubChem.
Lmaj promast = inhibitors of Leishmania major promastigote growth. Leishmania major promastigotes, resazurin fluorescence viability. inhibition, % at 10 µM. 200,000 tested, 9% active. AID 1063;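 also: promastigotes grown with compound for 44 hours at 28 °C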
Diaphorase act = activates diaphorase or chemically reduces, flagging diaphorase assay artifacts | Diaphorase/resazurin coupled assay, resorufin fluorescence, 16 min; hits give high values; 1 = vehicle wells, 0 = NADH-free wells | activation factor at 20 µM | 190,000 tested, 0.005% active;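 active = diaphorase activity raised at least twofold by the compound at 20 µM; inactive = activation factor below 2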
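System – purified diaphorase enzyme from Clostridium kluyveri · Input – enzyme 0.07 U/mL final · Also added – final NADH 0.114 mM, resazurin 0.1 mM · Measured by – fluorescence of resorufin, 544 nm excitation, 590 nm emission · Timing – 16 min enzyme reaction, ambient temperature · Measure – resorufin increase flagging diaphorase activators or reducers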
Redox H2O2 prof = compounds producing H2O2 with reducing agent – biochemical, NIH compound library profiling, artefact control for MLSCN library redox annotation, primary screen; activation, % at 10 µM; 200,000 tested, 0.03% active; DTT-dependent redox cycling H2O2, phenol red/HRP absorbance; 100% = 100 µM peroxide control, 0% = buffer; AID 878;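 active = activation of at least 50% relative to the plate's high and low controls in the primary single-dose screen; inactive = activation below 50%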;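 also: compound incubated with DTT at 0.8 mM final as the reducing agent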
Diaph inh CS = counter-screen for diaphorase-based assays: diaphorase inhibitors and chemical oxidizers; diaphorase resazurin-to-resorufin fluorescence, NADH, 16 min; bacterial (C. kluyveri) enzyme, not human; inhibition, % at 20 µM; 190,000 tested, 0.69% active;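 active = primary screen inhibition at 20 µM above a set limit, cut at about 50% in these data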
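Detection: fluorescence of resorufin formed from resazurin, Ex 544/Em 590 nm; test system: Clostridium kluyveri diaphorase enzyme; amount: 0.14 U/mL diaphorase, enzyme working solution; times: 16-min room-temperature incubation before reading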
G6PDH CS = inhibits Leuconostoc G6PDH, flagging false hits in G6PDH-based assays | Purified L. mesenteroides G6PDH, diaphorase/resazurin coupled fluorescence, 45 min | inhibition, % at 5 µM | 200,000 tested, 0.12% active | AID 1020
PfG6PD inh = PfG6PD (Plasmodium falciparum) enzyme inhibition; PfGluPho enzyme, NADPH resazurin-diaphorase fluorescence; inhibition, % at 20 µM; 350,000 tested, 0.78% active; AID 504690;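 active = inhibition reaching at least a set limit at 20 µM in the primary screen, cut at about 59% in these data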
Large screens that a line does not name were inactive. Shown is part of a subset that was picked to be rich in hits. Rule as the data show it, unless noted: active = inhibition above about 50%; inactive = the rest.

Cc1ccccc1C(O)(Cc1ccccc1)C1CN2CCC1CC2 (centres undefined)	Lmaj promast 98
CC(C)(C)C(=O)C(Oc1ccc(Cl)cc1)n1cncn1 (centres undefined)	none (no result: Lmaj promast, Diaphorase act, Redox H2O2 prof, Diaph inh CS, G6PDH CS)
COc1ccc(CN2CCCC(C(=O)c3cccc(Cl)c3)C2)cc1 (centres undefined)	none (no result: Lmaj promast, Diaphorase act, Redox H2O2 prof, Diaph inh CS, G6PDH CS)
CC(CCc1ccccc1)NC(C)C(O)c1ccc(O)cc1 (centres undefined)	Lmaj promast 89
O=C1NC(=O)C(CCc2ccncc2)(Cc2ccc3c(c2)OCO3)C(=O)N1CCc1ccccc1 (centres undefined)	Lmaj promast 100
CC1(C)C2CC=C(CN3CCOCC3)C1C2 (centres undefined)	Lmaj promast 64
CCc1ccc(CN2CCN(Cc3ccc(SC)cc3)CC2)cc1	Lmaj promast 89.3
Nc1ccccc1C(=O)OCC(=O)N1CCc2ccccc21	none
Cc1nn(C2CCOC(C)(C)C2)c2c1C(c1ccc3c(c1)OCO3)SCC(=O)N2 (centres undefined)	none
O=C(COc1ccccc1)N1CCN(C/C=C/c2ccccc2)CC1	Lmaj promast 92
C=CCn1c(O)c(C=NC2CCN(Cc3ccccc3)CC2)c(=O)[nH]c1=O	none (no result: Lmaj promast, Diaphorase act, Redox H2O2 prof, Diaph inh CS, G6PDH CS)
COc1ccc(OC)c(N2C(=O)NC(=O)/C(=C\c3ccc([N+](=O)[O-])s3)C2=O)c1	Lmaj promast 100.3
CCN(CC)c1ccc(CNCCc2ccc(F)cc2)cc1	Lmaj promast 96
COC(=O)C1=C(c2ccccc2OCc2ccccc2)C[C@@H]2CC[C@H]1N2C(=O)NC1CCN(Cc2ccccc2)CC1	none (no result: Lmaj promast, Diaphorase act, Redox H2O2 prof, Diaph inh CS, G6PDH CS)
CSc1ncc(CN2CCCC(C(=O)c3cccc(Cl)c3)C2)cn1 (centres undefined)	Lmaj promast 82
CSc1ncc(/C=C2/C(=O)NC(=O)N(c3ccc(Cl)cc3)C2=O)cn1	none
Cc1cc2c(C(C)C)c(O)c(O)c(C=O)c2c(O)c1-c1c(C)cc2c(C(C)C)c(O)c(O)c(C=O)c2c1O	Diaph inh CS 64 (no result: PfG6PD inh)
Fc1ccccc1N1CCN(Cc2c(F)cccc2F)CC1	none
O=C(c1cc(F)ccc1F)C1CCCN(Cc2ccc3nonc3c2)C1 (centres undefined)	Lmaj promast 86
CSc1ccc(CN2CCN(C(=O)COc3ccc(C)cc3)CC2)cc1	Lmaj promast 87.1
C[C@]12CCC3[C@@H](CCC4=CC(=O)CC[C@@]43CO)C1CCC2=O (some centres undefined)	none (no result: Lmaj promast, Diaphorase act, Redox H2O2 prof, Diaph inh CS, G6PDH CS)
CC(C(=O)Nc1ccc(Br)cc1C(=O)c1ccccc1)N1CCCCC1 (centres undefined)	Lmaj promast 99.7
Cc1cc(OCCCC(=O)NCc2cccs2)ccc1Cl	Lmaj promast 56
COc1cccc(C(=O)C2CCCN(Cc3ccc4nonc4c3)C2)c1 (centres undefined)	Lmaj promast 89 (no result: Diaphorase act, Diaph inh CS)
COC(=O)C1=C(c2cc3ccccc3s2)C[C@@H]2CC[C@H]1N2C	none (no result: Lmaj promast, Diaphorase act, Redox H2O2 prof, Diaph inh CS, G6PDH CS)
COC(=O)C1=C(c2ccccc2OCc2ccccc2)C[C@@H]2CC[C@H]1N2C(=O)NCc1cccc(C(F)(F)F)c1	none (no result: Lmaj promast, Diaphorase act, Redox H2O2 prof, Diaph inh CS, G6PDH CS)
CCCCC(=O)N/N=C/c1c(O)n(C2CC2)c(=S)[nH]c1=O	Lmaj promast 98
CC1CN(C)C(C)(C)CC1(O)c1ccccc1 (centres undefined)	Lmaj promast 57
CCOc1ccc(Br)c(C2(O)CC(C)N(C)CC2C)c1 (centres undefined)	Lmaj promast 83
CN(CC1COc2ccccc2O1)c1nc(-c2cccnc2)nc2ccccc12 (centres undefined)	Lmaj promast 69 (no result: Diaphorase act, Diaph inh CS, G6PDH CS)
COc1ccc(OCC(=O)N2CCN(C/C=C/c3ccccc3)CC2)cc1	Lmaj promast 73
Cc1cc(C)cc(N2C(=O)NC(=O)/C(=C\c3cc(C)n(C)c3C)C2=O)c1	none
O=c1[nH]c(=O)n(C2CCCCCC2)c(O)c1C=NCCCN1CCOCC1	Lmaj promast 88.5
CCN1CCC(NCC2CCCCC2)CC1	none (no result: Lmaj promast, Diaphorase act, Redox H2O2 prof, Diaph inh CS, G6PDH CS)
COc1ccc(CN2CCCC(C(=O)c3ccccc3SC)C2)cc1O (centres undefined)	Lmaj promast 63
CN1CCC(N(C)c2nc(-c3ccc([N+](=O)[O-])cc3)nc3ccccc23)CC1	Lmaj promast 100
COc1ccc(CCNCc2ccc(Br)cc2)cc1OC	none (no result: Lmaj promast, Diaphorase act, Redox H2O2 prof, Diaph inh CS, G6PDH CS)
O=C1CN(C(=O)CN2CCCCC2)C(c2ccccc2)c2cc(Br)ccc2N1 (centres undefined)	Lmaj promast 98
